The values below come from ChEMBL document CHEMBL1131242, “6beta-Acetoxynortropane: a potent muscarinic agonist with apparent selectivity toward M2-receptors” (J Med Chem, 1998).

Residue numbers refer to the chain shown, from its start.

Assay [1] deals with T1, Muscarinic acetylcholine receptor M1 (Homo sapiens, UniProt P11229).
T1 sequence (P11229 whole entry): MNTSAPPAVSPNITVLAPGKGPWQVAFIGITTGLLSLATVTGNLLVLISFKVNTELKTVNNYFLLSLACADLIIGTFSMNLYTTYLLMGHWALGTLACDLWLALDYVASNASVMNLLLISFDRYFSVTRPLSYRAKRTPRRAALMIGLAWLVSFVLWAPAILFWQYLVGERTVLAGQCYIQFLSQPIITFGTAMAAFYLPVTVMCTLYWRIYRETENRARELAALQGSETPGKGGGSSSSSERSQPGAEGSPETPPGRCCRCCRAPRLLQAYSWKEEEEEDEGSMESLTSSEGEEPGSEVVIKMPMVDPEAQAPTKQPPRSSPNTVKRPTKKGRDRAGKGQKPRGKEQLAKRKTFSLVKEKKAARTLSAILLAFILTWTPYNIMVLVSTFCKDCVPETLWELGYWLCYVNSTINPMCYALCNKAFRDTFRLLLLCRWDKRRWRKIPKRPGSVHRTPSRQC
The assay is described as follows: Inhibition of binding of [3H]quinuclidinyl benzilate to muscarinic receptors in membranes of CHO cells transfected with Muscarinic acetylcholine receptor M1. It is filed as cell membranes. Put shortly:
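Membranes from CHO cells expressing human M1 receptor, harvested at 80-100% confluence. Competition against 0.2 nM [3H]quinuclidinyl benzilate in 25 mM sodium phosphate pH 7.4 with 5 mM MgCl2; 30 min at 37 °C, triplicate. Nonspecific binding with 10 μM atropine. Filtration and scintillation counting.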

For assay [2], the target named is T2, Muscarinic acetylcholine receptor M1 (Rattus norvegicus, UniProt P08482).
T2 sequence (P08482 whole entry): T1 sequence (P11229 whole entry) with A5V, T254S, P309S, R320K, A337G, I413V
The assay is described as follows: Inhibition of binding of [3H]quinuclidinyl benzilate to Muscarinic acetylcholine receptor M1 in rat cerebral cortical membranes. It is filed as cell membranes, Membrane. Put shortly:
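Rat cerebral cortex membranes were homogenised in 50 mM Tris-HCl pH 7.4 and diluted in HEPES binding buffer. They were incubated with 0.2 nM [3H]quinuclidinyl benzilate in 20 mM HEPES pH 7.4 with 10 mM MgCl2 and 100 mM NaCl for 30 min at 37 °C, in triplicate. Nonspecific binding used 1 µM atropine. Filtration was followed by scintillation counting.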

Assay [3] deals with T2, Muscarinic acetylcholine receptor M1.
Assay [4] has the same target. The assay is described as follows: Affinity versus [3H]oxotremorine M (agonist) binding to Muscarinic acetylcholine receptor M1 in Rat Cerebral Cortical Membranes, (Kd=[…]).
Assay [5] concerns the target T3, Muscarinic acetylcholine receptor M2 (Homo sapiens, UniProt P08172).
T3 sequence (P08172 whole entry): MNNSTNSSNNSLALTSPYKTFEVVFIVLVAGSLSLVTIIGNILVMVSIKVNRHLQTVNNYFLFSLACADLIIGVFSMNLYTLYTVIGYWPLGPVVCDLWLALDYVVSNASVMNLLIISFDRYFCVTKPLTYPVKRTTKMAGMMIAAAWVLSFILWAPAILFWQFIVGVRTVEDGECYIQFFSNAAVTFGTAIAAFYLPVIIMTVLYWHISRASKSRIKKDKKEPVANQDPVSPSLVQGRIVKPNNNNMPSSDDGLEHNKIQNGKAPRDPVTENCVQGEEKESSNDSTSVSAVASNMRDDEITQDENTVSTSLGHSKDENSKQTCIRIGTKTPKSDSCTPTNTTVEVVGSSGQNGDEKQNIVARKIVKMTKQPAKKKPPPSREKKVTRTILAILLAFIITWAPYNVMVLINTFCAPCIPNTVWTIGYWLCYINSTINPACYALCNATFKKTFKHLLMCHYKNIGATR
Put plainly: Inhibitory activity against [3H]quinuclidinyl Benzilate binding to Muscarinic acetylcholine receptor M2 in the presence of GTP. Put shortly:
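Membranes from CHO cells expressing human M2 receptor. Competition against 0.1 nM [3H]quinuclidinyl benzilate in 25 mM sodium phosphate pH 7.4, 5 mM MgCl2, without or with 10 μM GTP; 30 min at 37 °C, triplicate. Nonspecific binding with 1 μM atropine. Filtration, scintillation counting.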

Assay [6] addresses T3, Muscarinic acetylcholine receptor M2. The assay is described as follows: Inhibition of binding of [3H]quinuclidinyl benzilate to muscarinic receptors in membranes of CHO cells transfected with Muscarinic acetylcholine receptor M2. Type of assay: cell membranes.
The target of assay [7] is T4, Muscarinic acetylcholine receptor M4 (Homo sapiens, UniProt P08173).
T4 sequence (P08173 whole entry): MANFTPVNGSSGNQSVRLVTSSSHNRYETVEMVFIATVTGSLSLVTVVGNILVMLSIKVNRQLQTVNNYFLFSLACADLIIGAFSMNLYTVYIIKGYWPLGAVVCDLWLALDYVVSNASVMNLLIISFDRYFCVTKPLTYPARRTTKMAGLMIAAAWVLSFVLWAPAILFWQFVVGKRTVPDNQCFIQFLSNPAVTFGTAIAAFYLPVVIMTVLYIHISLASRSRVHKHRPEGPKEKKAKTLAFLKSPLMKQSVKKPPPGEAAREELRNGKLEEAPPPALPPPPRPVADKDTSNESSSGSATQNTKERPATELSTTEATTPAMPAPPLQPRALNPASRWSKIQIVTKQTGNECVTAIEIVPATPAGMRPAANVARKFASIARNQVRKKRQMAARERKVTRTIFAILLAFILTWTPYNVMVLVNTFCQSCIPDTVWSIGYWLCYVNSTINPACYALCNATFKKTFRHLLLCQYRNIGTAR
Put plainly: Inhibition of binding of [3H]quinuclidinyl benzilate to muscarinic receptors in membranes of CHO cells transfected with Muscarinic acetylcholine receptor M4. Type of assay: cell membranes.

Assay [8] has as its target Muscarinic acetylcholine receptor M4 (Homo sapiens) (UniProt P08173). Put plainly: Inhibitory activity against [3H]-cyclic AMP accumulation in CHO transfected cells mediated by Muscarinic acetylcholine receptor M4.
For assay [9], the target named is Muscarinic acetylcholine receptor M2 (Homo sapiens) (UniProt P08172). The assay is described as follows: Inhibition of binding of 0.1 nM [3H]quinuclidinyl benzilate to Muscarinic acetylcholine receptor M2 in membranes of transfected CHO cells in the absence of GTP.
Assay [10] shares this target. The assay is described as follows: Inhibition of binding of 0.1 nM [3H]quinuclidinyl benzilate to Muscarinic acetylcholine receptor M2 in membranes of transfected CHO cells in the presence of 10 uM GTP.

With `CC(=O)OC1CC2CCCC1N2` (stereo not given), the Ki was found to be 21 µM in [1]; 21 µM in [2]; 22 µM in assay [3]; 5.6 nM in assay [4]; 2.6 nM in assay [6]; 33 nM in assay [7]. The IC50 was 120 nM in [5], 11 nM (agonist) in assay [8], 17 nM in assay [9] and 120 nM in [10].
